The nature of data set [1]: Clearance in mouse liver microsomes. The format is ADME. The settings on record: read-out: CLH. The method in brief: (§1)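 Stability in mouse liver microsomes in vitro. Half-life (min) and intrinsic clearance (μL·min⁻¹·mg⁻¹) were determined.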
Background: Liver microsomes are a subcellular fraction often used to study metabolism.

Data set [2] in a line: Half life in mouse liver microsomes. It counts as ADME. A digest of the protocol:
as §1

Data set [3] deals with RAC-alpha serine/threonine-protein kinase (Homo sapiens) (UniProt P31749). Briefly: Inhibition of Akt PH domain (unknown origin) binding to PI(3,4)P2 at 100 uM by lipid overlay assay. A digest of the protocol: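 Lipid overlay: AktPH domain binding to PI(3,4)P2 spotted on a […] membrane.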
Chain of RAC-alpha serine/threonine-protein kinase (Homo sapiens) (P31749 whole entry, the tested form may be a part): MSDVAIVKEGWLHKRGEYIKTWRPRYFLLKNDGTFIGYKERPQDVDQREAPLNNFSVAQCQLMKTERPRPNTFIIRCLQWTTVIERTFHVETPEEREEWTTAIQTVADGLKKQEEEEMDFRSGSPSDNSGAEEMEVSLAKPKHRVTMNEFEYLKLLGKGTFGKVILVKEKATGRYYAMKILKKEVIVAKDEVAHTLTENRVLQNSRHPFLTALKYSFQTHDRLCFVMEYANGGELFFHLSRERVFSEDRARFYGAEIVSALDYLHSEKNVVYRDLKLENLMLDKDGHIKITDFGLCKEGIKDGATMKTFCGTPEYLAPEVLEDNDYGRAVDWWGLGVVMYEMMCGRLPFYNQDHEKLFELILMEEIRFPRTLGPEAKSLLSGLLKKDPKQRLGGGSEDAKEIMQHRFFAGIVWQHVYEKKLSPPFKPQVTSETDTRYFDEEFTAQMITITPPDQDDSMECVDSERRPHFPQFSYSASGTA
Data set [4] deals with A2780. Description: Cytotoxicity against human A2780 cells by ESI. It counts as functional, cell-based.
For data set [5], the system named is A2780. Briefly: Cytotoxicity against human A2780 cells by […]. It counts as functional, cell-based. A digest of the protocol:
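Cells were exposed to inhibitors together with 1 μg/mL TRAIL for 24 hr. Viability was read by CellTiter-Glo assay.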

For the next data set, the system named is U-87 MG. Briefly: Cytotoxicity against human U87MG cells at 6.25 to 50 uM after 24 hrs by CellTitre-Glo assay. The format is functional, cell-based. As to conditions: U-87MG ATCC. The method in brief:
(§2)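 Cells were treated with inhibitors alone for 24 hr. Viability was read by CellTiter-Glo luminescence.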

Data set [6] can be described thus: Half life in mouse at 1 mg/kg, iv. The format is ADME, organism-based. As to conditions: in vivo.
A short description of data set [7]: Bioavailability in ip dosed mouse. The format is ADME, organism-based. The settings on record: in vivo. A digest of the protocol:
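Bioavailability was calculated from intraperitoneal administration relative to an intravenous 1 mg/kg dose in mouse.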

Data set [8] is described as follows: Inhibition of Akt in human A2780 cells assessed as inhibition of TORC1/p70S6K/S6 pathway at 0.3 to 50 uM after 7 hrs by Western blotting analysis. It counts as cell-based. A digest of the protocol:
(§3)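 U87MG or A2780 cells were exposed to inhibitors for 7 hr. Lysates were Western blotted with phospho-S6 and total S6 antibodies.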
A general note: A western blot detects proteins with antibodies after separation by electrophoresis.

Data set [9] is described as follows: Clearance in mouse at 1 mg/kg, iv. It counts as ADME, organism-based. The settings on record: in vivo.
Data set [10] has as its system A2780. Briefly: Antimigratory activity against human A2780 cells at 0.75 to 1.5 uM by wound healing assay. It counts as functional, cell-based. A digest of the protocol: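 Wound healing: A2780 monolayers were treated with inhibitors and then scratch-wounded. The cell-free area was photographed at set time points, and the open wound area was quantified.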
For another data set, the system named is T47D. Description: Cytotoxicity against human T47D cells at 6.25 to 50 uM after 24 hrs by CellTitre-Glo assay. It counts as functional, cell-based. A digest of the protocol: as §2
Data set [11] is described as follows: Inhibition of Akt in human U87MG cells assessed as inhibition of TORC1/p70S6K/S6 pathway at 0.3 to 50 uM after 7 hrs by Western blotting analysis. The format is cell-based. The settings on record: U-87MG ATCC. The method in brief:
as §3

In data set [12] the test system is A2780. Description: Cytotoxicity against human A2780 cells at 6.25 to 50 uM after 24 hrs by CellTitre-Glo assay. It counts as functional, cell-based. The method in brief: as §2

The source made the active and inactive calls. The calls are words filed in the database; no cut-off is given here. Some results are limits rather than exact numbers.

`Cc1cc(C)cc(C(=O)NC(=S)Nc2cc([N+](=O)[O-])ccc2O)c1`: the microsomal CLint in [1] amounted to 1260 µL/min/mg. Besides, in data set [2], the half-life amounted to 0.03 h.

For the compound `O=C(NC(=S)Nc1cc([N+](=O)[O-])cc(Cl)c1O)c1ccccc1`, the inhibition entry in data set [3] was “Active”.

For `O=C(c1ccccc1)c1cn(-c2ccc(Cl)cc2O)nn1`, the values for the EC50 in the data set on A2780 [4] and in the data set with A2780 [5] were 48.9 µmol and 42.3 µmol, respectively.

For the compound `Cc1cc(C)cc(C(=O)c2cn(-c3c(C)cccc3O)nn2)c1`, the EC50 in the data set on A2780 [4] turned out to be 104 µM; in the data set with A2780 [5] it was 98.4 µmol.

With `Cc1ccc(O)c(-n2cc(C(=O)c3ccc4ccccc4c3)nn2)c1`, the EC50 in the data set on A2780 [4] and with A2780 [5] was over 100 µmol in each case.

Regarding `Cc1cccc(O)c1-n1cc(C(=O)c2ccc(C(C)C)cc2)nn1`, the EC50 in the data set on A2780 [4] and with A2780 [5] was over 100 µmol each time.

With `O=C(c1ccc2ccccc2c1)c1cn(-c2cc(Cl)ccc2O)nn1`, the EC50 in the data set with A2780 [4] and with A2780 [5] was over 100 µmol in each case.

Turning to `COc1ccc(Cl)cc1-n1cc(C(=O)c2ccccc2)nn1`, the EC50 in the data set with A2780 [4] and in the data set with A2780 [5] was over 100 µmol throughout.

As for `Cc1cc(C)cc(C(=O)c2cn(-c3cc(Cl)ccc3O)nn2)c1`, the figures for the EC50 in the data set with A2780 [4] and in the data set with A2780 [5] were 57.8 µmol and 30.6 µmol, respectively.

As for `Cc1ccc(O)c(-n2cc(C(=O)c3ccc(C(C)C)cc3)nn2)c1`, the EC50 in the data set with A2780 [4] and in the data set with A2780 [5] was over 100 µmol throughout.

Regarding `O=C(c1ccccc1)c1cn(-c2cc(Cl)ccc2O)nn1`, the EC50 was 104 µM in the data set on A2780 [4] and 51.6 µmol in the data set with A2780 [5].

In the case of `Cc1cc(C)cc(C(=O)c2cn(-c3cc(C)ccc3O)nn2)c1`, the EC50 with A2780 [4] and with A2780 [5] was over 100 µmol throughout.

Take `O=C(NCc1cn(-c2cc(Cl)ccc2O)nn1)c1cc(C(F)(F)F)cc(C(F)(F)F)c1`: the EC50 stood at 16.2 µmol in the data set on A2780 [4] and 14 µmol in the data set with A2780 [5].

As to `Cc1cccc(O)c1-n1cc(C(=O)c2ccc3ccccc3c2)nn1`, the EC50 with A2780 [4] stood at 85.2 µmol; in the data set with A2780 [5], 74.9 µmol.

In the case of `Cc1cc(C)cc(C(=O)c2cn(-c3ccc([N+](=O)[O-])cc3O)nn2)c1`, the EC50 was determined as 89.1 µmol in the data set with A2780 [4] and 70.5 µmol in the data set on A2780 [5].

With `Cc1cccc(O)c1-n1cc(C(=O)c2ccccc2)nn1`, the results for the EC50 with A2780 [4] and in the data set on A2780 [5] were 8.1 µmol and 8 µmol, respectively.

As for `O=C(c1cc(C(F)(F)F)cc(C(F)(F)F)c1)c1cn(-c2cc(Cl)ccc2O)nn1`, the result in the data set with U-87 MG, with A2780 [10], in the data set with T47D and in the data set on A2780 [12] was Active. For the same compound, the results for the EC50 in the data set with A2780 [4] and with A2780 [5] were 11.99 µmol and 3.15 µmol, respectively. In addition, the half-life in data set [6] is 3.22 h; in [2], 1.98 h. Moreover, in data set [1], the microsomal CLint came out at 19.4 µL/min/mg. The compound further returned a bioavailability in [7] of 85.1%. Also, the inhibition result in data set [8], in [3] and in data set [11] was “Active” each time. The same compound had a clearance in data set [9] of 15.5 mL/min/kg.

In the case of `Cc1ccc(O)c(-n2cc(C(=O)c3ccccc3)nn2)c1`, the EC50 with A2780 [4] and with A2780 [5] was over 100 µmol in each case.

With `CC(C)c1ccc(C(=O)c2cn(-c3cc(Cl)ccc3O)nn2)cc1`, the EC50 in the data set on A2780 [4] amounted to 64.1 µmol; in the data set on A2780 [5], 41.6 µmol.

In the case of `Cc1cc(C)cc(C(=O)c2cn(-c3ccc(Cl)cc3O)nn2)c1`, the EC50 in the data set with A2780 [4] was over 100 µmol; with A2780 [5], 64.4 µmol.

The term half-life denotes how long it takes for the measured level to halve. The low end stands for fast loss, the high end for slow loss. For orientation: bioavailability means the share of a dose that reaches the circulation, judged against a reference dose that is usually intravenous. A lower bioavailability goes with poor availability. As usually defined, the clearance is the rate of elimination divided by the concentration. Lower therefore signals a low capacity for elimination.

Source of the values: ChEMBL document CHEMBL3596181, “Optimization of the anti-cancer activity of phosphatidylinositol-3 kinase pathway inhibitor PITENIN-1: switching a thiourea with 1,2,3-triazole” (Medchemcomm, 2014).
